Test results as given in ChEMBL document CHEMBL1132566, “A new class of pseudopeptide antagonists of the kinin B1 receptor containing alkyl spacers” (J Med Chem, 1999).
The source made the active and inactive calls. No cut-off for these calls is given here. Where a SMILES comes first, the peptide text is derived from it. [ ]: non-standard residue; d: D form. Oic = O=C(O)[C@@H]1C[C@@H]2CCCC[C@@H]2N1; d2Nal = N[C@H](Cc1ccc2ccccc2c1)C(=O)O; Hyp = O=C(O)[C@@H]1C[C@@H](O)CN1; dTic = O=C(O)[C@H]1Cc2ccccc2CN1; 2Thi = N[C@@H](Cc1cccs1)C(=O)O

How the values were obtained:
Assay type in all cases: functional, tissue-based
[1] = target: T1, B2 bradykinin receptor (Cavia porcellus) (UniProt O70526); assay: (§1) Antagonistic activity against Bradykinin receptor B2 of guinea pig ileum longitudinal smooth muscle.
T1 sequence (whole entry): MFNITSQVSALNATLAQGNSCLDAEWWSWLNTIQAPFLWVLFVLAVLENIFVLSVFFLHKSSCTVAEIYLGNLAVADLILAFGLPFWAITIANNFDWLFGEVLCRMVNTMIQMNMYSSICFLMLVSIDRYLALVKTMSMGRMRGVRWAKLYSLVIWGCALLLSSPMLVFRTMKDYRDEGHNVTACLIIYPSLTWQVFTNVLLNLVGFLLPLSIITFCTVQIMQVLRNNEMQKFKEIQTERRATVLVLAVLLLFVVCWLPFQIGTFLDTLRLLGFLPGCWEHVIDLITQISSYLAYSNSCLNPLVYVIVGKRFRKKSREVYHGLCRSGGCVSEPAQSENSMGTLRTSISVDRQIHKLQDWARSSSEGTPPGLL
In short: (§2)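 Guinea pig ileum longitudinal muscle-myenteric plexus strips in oxygenated (95% O2/5% CO2) Krebs with indomethacin, guanethidine (3 μM each), chlorpheniramine, atropine (1 μM each). Cumulative BK curves with thiorphan, bestatin, captopril (1 μM each); antagonist given 15 min before repeat curve at 1–10 μM. Contraction read-out; pA2 (dose ratio 2), mean ± SE of 4–15 experiments.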

B1 bradykinin receptor = target: T2, B1 bradykinin receptor (Rattus norvegicus, UniProt P97583); assay: Antagonistic activity against Bradykinin receptor B1 of rat ileum longitudinal smooth muscle.; details: for Kb: read-out: pA2 (converted)
T2 sequence (P97583 whole entry): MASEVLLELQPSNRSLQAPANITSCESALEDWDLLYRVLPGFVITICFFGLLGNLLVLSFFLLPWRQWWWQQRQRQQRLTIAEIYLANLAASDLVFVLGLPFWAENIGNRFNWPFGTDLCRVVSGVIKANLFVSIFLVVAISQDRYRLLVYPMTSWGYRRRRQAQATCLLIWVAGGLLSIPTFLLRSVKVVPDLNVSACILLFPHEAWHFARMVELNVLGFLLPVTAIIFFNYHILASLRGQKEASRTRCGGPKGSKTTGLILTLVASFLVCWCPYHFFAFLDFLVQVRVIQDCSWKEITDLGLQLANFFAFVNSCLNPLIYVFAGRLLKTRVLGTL
In short: as §2, with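 “Rat” for “Guinea pig”, “desArg9-BK” for “BK”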

B2 bradykinin receptor = target: T3, B2 bradykinin receptor (Cavia porcellus, UniProt O70526); assay: as §1; details: for Kb: read-out: pA2 (converted); in short: as §2
T3 sequence (O70526 whole entry): T1 sequence (whole entry)

| pA2 [1] | Kb (B1 bradykinin receptor) [nM] | Kb (B2 bradykinin receptor) [nM] | pA2 (B2 bradykinin receptor) | pA2 (B1 bradykinin receptor) | Compound |
| --- | --- | --- | --- | --- | --- |
| inactive | 794 | – | – | – | NCCCC[C@H](NC(=O)[C@@H](N)CCCCN)C(=O)N[C@@H](CCCN=C(N)N)C(=O)NCCCCCCCCCCC(=O)N[C@@H](CO)C(=O)N1Cc2ccccc2C[C@@H]1C(=O)N1[C@H](C(=O)O)C[C@@H]2CCCC[C@@H]21 |
| inactive | 6310 | – | – | – | NC(N)=NCCC[C@@H](N)C(=O)N[C@@H](CCCN=C(N)N)C(=O)NCC(=O)NC1(C(=O)NCC(=O)N[C@@H](CO)C(=O)N2Cc3ccccc3C[C@@H]2C(=O)N2[C@H](C(=O)O)C[C@@H]3CCCC[C@@H]32)CCCCCC1 |
| – | 158 | 2000 | – | – | N=C(N)NCCC[C@@H](N)C(=O)N[C@@H](CCCNC(=N)N)C(=O)N1CCC[C@H]1C(=O)N1C[C@H](O)C[C@H]1C(=O)NCC(=O)N[C@@H](Cc1cccs1)C(=O)N[C@@H](CO)C(=O)N1Cc2ccccc2C[C@@H]1C(=O)N1[C@H](C(=O)O)C[C@@H]2CCCC[C@@H]21 (H-[dR]RP[Hyp]G[2Thi]S[dTic][Oic]-OH) |
| inactive | 1260 | – | – | – | NC(N)=NCCC[C@@H](N)C(=O)N[C@@H](CCCN=C(N)N)C(=O)NC1(C(=O)N[C@@H](CO)C(=O)N2Cc3ccccc3C[C@@H]2C(=O)N2[C@H](C(=O)O)C[C@@H]3CCCC[C@@H]32)CCCCCC1 |
| – | 100 | 3980 | – | – | NC(N)=NCCC[C@@H](N)C(=O)N[C@@H](CCCN=C(N)N)C(=O)NCCCCCCCCCCCC(=O)N[C@@H](CO)C(=O)N1Cc2ccccc2C[C@@H]1C(=O)N1[C@H](C(=O)O)C[C@@H]2CCCC[C@@H]21 |
| – | – | – | 5.5 | 6.3 | NCCCC[C@H](NC(=O)[C@@H](N)CCCCN)C(=O)N[C@@H](CCCN=C(N)N)C(=O)NCCCCCCCCCCC(=O)N[C@@H](CO)C(=O)N[C@@H](C(=O)N1[C@@H](C(=O)O)C[C@@H]2CCCC[C@@H]21)C1Cc2ccccc2C1 |
| inactive | 79.4 | – | – | – | NC(N)=NCCC[C@@H](N)C(=O)N[C@@H](CCCN=C(N)N)C(=O)NCCCCCCCCCCC(=O)N[C@@H](CO)C(=O)N1Cc2ccccc2C[C@@H]1C(=O)N1[C@H](C(=O)O)C[C@@H]2CCCC[C@@H]21 |
| – | 7.94 | 3160 | – | – | NCCCC[C@H](NC(=O)[C@@H](N)CCCCN)C(=O)N[C@@H](CCCN=C(N)N)C(=O)N1CCC[C@H]1C(=O)N1C[C@H](O)C[C@H]1C(=O)NCC(=O)N[C@H](C(=O)N[C@@H](CO)C(=O)N[C@@H](C(=O)N1[C@H](C(=O)O)C[C@@H]2CCCC[C@@H]21)C1Cc2ccccc2C1)C1Cc2ccccc2C1 |
| inactive | 6310 | – | – | – | NC(N)=NCCC[C@@H](N)C(=O)N[C@@H](CCCN=C(N)N)C(=O)NC1(C(=O)N[C@@H](CO)C(=O)N2Cc3ccccc3C[C@@H]2C(=O)N2[C@H](C(=O)O)C[C@@H]3CCCC[C@@H]32)CCCCCCCC1 |
| – | 3160 | > 10000 | – | – | NC(N)=NCCC[C@@H](N)C(=O)N[C@@H](CCCN=C(N)N)C(=O)NC1(C(=O)N[C@@H](CO)C(=O)N2Cc3ccccc3C[C@@H]2C(=O)N2[C@H](C(=O)O)C[C@@H]3CCCC[C@@H]32)CCCCCCC1 |
| inactive | 2510 | – | – | – | NC(N)=NCCC[C@@H](N)C(=O)N[C@@H](CCCN=C(N)N)C(=O)NCCC(=O)NC1(C(=O)NCCC(=O)N[C@@H](CO)C(=O)N2Cc3ccccc3C[C@@H]2C(=O)N2[C@H](C(=O)O)C[C@@H]3CCCC[C@@H]32)CCCCCC1 |
| inactive | 2000 | – | – | – | NC(N)=NCCC[C@@H](N)C(=O)N[C@@H](CCCN=C(N)N)C(=O)NCCCCCC(=O)N[C@@H](CO)C(=O)N1Cc2ccccc2C[C@@H]1C(=O)N1[C@H](C(=O)O)C[C@@H]2CCCC[C@@H]21 |
| – | 10000 | 794 | – | – | NC(N)=NCCC[C@@H](N)C(=O)N[C@@H](CCCN=C(N)N)C(=O)NCCCCCCCCCCC(=O)N[C@@H](CO)C(=O)N[C@@H](C(=O)N1[C@H](C(=O)N[C@@H](CCCN=C(N)N)C(=O)O)C[C@@H]2CCCC[C@@H]21)C1Cc2ccccc2C1 |
| inactive | 1000 | – | – | – | NCCCCC(N)C(=O)N[C@@H](CCCN=C(N)N)C(=O)NCCCCCCCCCCC(=O)N[C@@H](CO)C(=O)N1Cc2ccccc2C[C@@H]1C(=O)N1[C@H](C(=O)O)C[C@@H]2CCCC[C@@H]21 (stereo in doubt) |
| inactive | 10000 | – | – | – | NC(N)=NCCC[C@@H](N)C(=O)N[C@@H](CCCN=C(N)N)C(=O)NC1(C(=O)N[C@@H](CO)C(=O)N2Cc3ccccc3C[C@@H]2C(=O)N2[C@H](C(=O)O)C[C@@H]3CCCC[C@@H]32)CCCCC1 |
| – | 2000 | > 10000 | – | – | NC(N)=NCCC[C@@H](N)C(=O)N[C@@H](CCCN=C(N)N)C(=O)NCCCC(=O)NC1(C(=O)NCCCC(=O)N[C@@H](CO)C(=O)N2Cc3ccccc3C[C@@H]2C(=O)N2[C@H](C(=O)O)C[C@@H]3CCCC[C@@H]32)CCCCCC1 |
| – | 63.1 | 1000 | – | – | CC[C@H](C)[C@H](NC(=O)[C@@H](Cc1ccc2ccccc2c1)NC(=O)[C@H](CO)NC(=O)[C@H](Cc1ccccc1)NC(=O)CNC(=O)[C@@H]1CCCN1C(=O)[C@@H]1CCCN1C(=O)[C@H](CCCN=C(N)N)NC(=O)[C@H](CCCCN)NC(C)=O)C(=O)O (Ac-KRPPGFS[d2Nal]I-OH) |
| inactive | 3980 | – | – | – | NC(N)=NCCC[C@@H](N)C(=O)N[C@@H](CCCN=C(N)N)C(=O)NCCCCCCCC(=O)N[C@@H](CO)C(=O)N1Cc2ccccc2C[C@@H]1C(=O)N1[C@H](C(=O)O)C[C@@H]2CCCC[C@@H]21 |
| inactive | 251 | – | – | – | CC(=O)N[C@@H](CCCCN)C(=O)N[C@@H](CCCN=C(N)N)C(=O)NCCCCCCCCCCC(=O)N[C@@H](CO)C(=O)N1Cc2ccccc2C[C@@H]1C(=O)N1[C@H](C(=O)O)C[C@@H]2CCCC[C@@H]21 |
| – | – | – | 6 | 6.3 | NC(N)=NCCC[C@@H](N)C(=O)N[C@@H](CCCN=C(N)N)C(=O)NCCCCCCCCCCC(=O)N[C@@H](CO)C(=O)N[C@@H](C(=O)N1[C@@H](C(=O)O)C[C@H]2CCCC[C@H]21)C1Cc2ccccc2C1 |
| – | 20 | 6.31 | – | – | NC(N)=NCCC[C@@H](N)C(=O)N[C@@H](CCCN=C(N)N)C(=O)N1CCC[C@H]1C(=O)N1C[C@H](O)C[C@H]1C(=O)NCC(=O)N[C@H](C(=O)N[C@@H](CO)C(=O)N[C@@H](C(=O)N1[C@H](C(=O)N[C@@H](CCCN=C(N)N)C(=O)O)C[C@@H]2CCCC[C@@H]21)C1Cc2ccccc2C1)C1Cc2ccccc2C1 |
| – | 100 | 1260 | – | – | CC[C@H](C)[C@H](NC(=O)[C@@H](Cc1ccc2ccccc2c1)NC(=O)[C@H](CO)NC(=O)CCCCCCCCCCNC(=O)[C@H](CCCN=C(N)N)NC(=O)[C@H](CCCCN)NC(C)=O)C(=O)O |
